In ChEMBL document CHEMBL5532692, “Structure-based virtual screening of unbiased and RNA-focused libraries to identify new ligands for the HCV IRES model system” (RSC Med Chem, 2024) one finds Kd, Activity and EC50 data, which are given here for ten molecules.

The structures appear in SMILES notation.

By Kd is commonly meant the constant that tells how readily two partners part at equilibrium. For orientation: EC50 means the concentration needed to bring the measured effect to its halfway point.

Assay [1] has as its target Internal ribosome entry site (IRES). Description: Binding affinity to HCV IRES subdomain IIa RNA assessed as dissociation constant by MST assay. The class given is nucleic-acid assay, Hepacivirus hominis. In outline:
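Same two-stranded IIa RNA, Cy5-labelled, annealed at 75 °C then cooled to room temperature for at least 20 min in 10 mM HEPES pH 7.0, 2 mM MgCl2. Used at 30 nM with compound from 1 mM (or 316/100 μM if solubility-limited) to 0.01 μM in 3.16-fold steps, 2% DMSO final. Thermophoresis read after 18 s laser on-time. KD from triplicates.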

Assay [2] concerns Internal ribosome entry site (IRES). Description: Binding affinity to HCV IRES subdomain IIa RNA. The note with it: Hepacivirus hominis; dose 0.001-1000 µM.
Assay [3] has as its target Internal ribosome entry site (IRES). Description: Binding affinity to HCV IRES subdomain IIa RNA assessed as reduction in FRET signal by FRET assay. The format is nucleic-acid assay, Hepacivirus hominis. In outline: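 Two-stranded HCV IRES IIa RNA, 5'-Cy3 on one strand and 5'-Cy5 on the other, annealed at 75 °C then cooled to room temperature for at least 20 min in 10 mM HEPES pH 7.0, 2 mM MgCl2. RNA at 100 nM with compound; excitation 480 nm, Cy5 emission 670 nm. Dose–response 1 mM to 100 nM in 3.16-fold steps, 2% DMSO final. EC50 from at least triplicates.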

As for `CC(C)NCC(O)COc1ccc2[nH]cc(CCN)c2c1` (stereo unspecified), in assay [1], the Kd was 134 µM.
On to `NC1=NC(c2ccccc2)n2c(nc3ccccc32)N1` (stereo unspecified), for which, in assay [2], the Activity entry is “Dose-Dependent Effect”.
For the molecule `N=C(N)NC(=O)c1nc(Cl)c(N)nc1N` [AMILORIDE], the Kd in assay [1] is ≥ 100 µM.
With `NC1=NC(c2cn[nH]c2-c2cccc(O)c2)n2c(nc3ccccc32)N1` (stereo unspecified), in assay [1], the Kd was ≥ 100 µM. Besides, the EC50 in assay [3] was ≥ 1000 µM.
Regarding `CNC(=N)Nc1nc(C)c2ccc(OC)cc2n1`, the dissociation constant Kd in assay [1] was determined as 88 µM.
As to `COc1cccc(C2NC(N)=Nc3nc4ccccc4n32)c1` (stereo unspecified), the Activity result in assay [2] is “Dose-Dependent Effect”.
On to `NC1=Nc2nc3ccccc3n2C(C2CC2)N1` (stereo unspecified), for which the Activity result in assay [2] is “Dose-Dependent Effect”.
On to `CCOc1ccc2c(C)nc(NC(=N)N)nc2c1`, for which the Kd in assay [1] turned out to be 189 µM.
Regarding `Nc1cc(-c2ccc3[nH]ncc3c2)c2cc[nH]c2n1`, the dissociation constant Kd in assay [1] is ≥ 50 µM.
Same read-out and setting: the same measure for `COc1ccc2c(C)nc(NC(=N)N)nc2c1`: 134 µM.
